GASC1 inh: inhibitors of GASC-1 (KDM4C) histone demethylase, primary screen, biochemical, single concentration HTS; hit rate 0.15% among 96,000; Lysine-specific demethylase 4C (Homo sapiens), Q9H3R0; AID 720574, 2013; inhibition, % at 12.5 µM; GST-KDM4C 2-372, H3K9me3 peptide, LANCE TR-FRET;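 active = mean replicate inhibition above about 25%, with at least 55% of replicates also reaching it, limit read from the data, passing the limit was not always enough; inconclusive = only one of those two conditions met; inactive = neither condition met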
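System: N-terminal GST-fused human GASC-1 (KDM4C) fragment, residues 2-372; amount: enzyme final amount 10 nM; incubation: reaction 30 min RT, detection step 1 h RT; medium: HEPES buffer, pH 7.5, plus ascorbate; technique: LANCE TR-FRET, Eu antibody, ULight-streptavidin, EDTA, ex 340 nm, em 618/671 nm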
IDH1 R132H inh: inhibitors of IDH1 R132H reductase, primary screen, biochemical, plate reader, single point; inhibition, % at 10 µM; diaphorase/resazurin fluorescence, 60 min; AID 624101, 2012; hit rate 0.18% among 70,000; Isocitrate dehydrogenase [NADP] cytoplasmic (Homo sapiens), O75874; in the data active = inhibition above about 34%; inconclusive = no clear call, values can overlap the other calls; inactive = below about 11%;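 also: 0% = DMSO and 100% = no enzyme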
Target sequence (O75874 whole entry R132H): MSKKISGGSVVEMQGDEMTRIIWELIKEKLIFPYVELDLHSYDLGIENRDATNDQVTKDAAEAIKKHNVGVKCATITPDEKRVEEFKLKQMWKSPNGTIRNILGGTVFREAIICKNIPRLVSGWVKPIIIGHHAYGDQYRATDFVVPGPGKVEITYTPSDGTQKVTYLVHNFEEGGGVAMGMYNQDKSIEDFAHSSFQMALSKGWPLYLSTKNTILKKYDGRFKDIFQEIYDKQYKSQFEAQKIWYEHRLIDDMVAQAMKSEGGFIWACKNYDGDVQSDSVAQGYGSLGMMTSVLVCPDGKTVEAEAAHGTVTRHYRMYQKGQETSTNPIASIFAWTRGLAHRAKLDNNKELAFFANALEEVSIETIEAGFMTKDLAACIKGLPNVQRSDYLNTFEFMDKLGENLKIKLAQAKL
Pf Dd2 growth: P. falciparum Dd2 growth inhibitors, primary screen, SYBR Green fluorescence, single dose replicates; 72 h; stronger effect = lower value; activity change, % at 10 µM; hit rate 2.3% among 94,000; in the data active = activity change below about -80%; inconclusive = no clear call, values can overlap the other calls
T cruzi growth-1: T. cruzi intracellular proliferation inhibitors, primary screen, cell-based, beta-gal Tulahuen parasites, NIH3T3 host, luminescence; T. cruzi beta-gal in NIH3T3, GalScreen luminescence, 90 h; AID 624255, 2012; inhibition, % at 8.34 µM; hit rate 5.9% among 77,000;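 active = mean inhibition above about 93%, with at least 55% of replicates each passing it, limit read from the data, passing the limit was not always enough; inconclusive = only one of those two conditions holds; inactive = neither condition holds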
T cruzi growth-2: T. cruzi intracellular proliferation inhibitors, confirmation, cell-based, NIH3T3 host, beta-gal parasite, luminescence, cherry-pick. shares compounds with T cruzi growth-1. T. cruzi beta-gal in NIH3T3, GalScreen luminescence, 90 h. inhibition, % at 8.35 µM. hit rate 72% among 5,600. AID 651739, 2012;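 active = mean replicate inhibition above about 95% and at least 55% of replicates individually reaching it, limit read from the data; inconclusive = only one of the two criteria is met; inactive = neither criterion is met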
T cruzi growth-3: inhibitors of intracellular T. cruzi replication, confirmation, NIH3T3 host cells, beta-gal parasites, cherry-pick, set 2 | T. cruzi beta-gal in NIH3T3, GalScreen luminescence, 90 h | hit rate 21% among 5,600 | inhibition, % at 2.09 µM | shares compounds with T cruzi growth-1;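 active = mean inhibition above about 95%, with at least 55% of replicates also reaching it, limit read from the data; inconclusive = meets just one of the two conditions; inactive = meets neither condition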;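 also: plate controls were neutral control median for no effect and positive control median for full effect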
3T3 cytotox: cytotoxicity in mouse NIH/3T3 fibroblasts, confirmation, cytotoxicity control for T. cruzi proliferation inhibitor project, cell-based, cherry-pick, single point. shares compounds with T cruzi growth-1. NIH/3T3 viability, CellTiter-Glo ATP luminescence, 90 h. cytotoxicity (signal decrease), % at 8.35 µM. hit rate 14% among 5,600;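 active = mean signal decrease across replicates above about 35% based on untreated-well scatter, with enough replicates individually passing, limit read from the data; inconclusive = no rule stated though some were filed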;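 also: 0% = median of neutral control wells and 100% = median of positive control wells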
3T3 cytotox 2: NIH/3T3 fibroblast cytotoxicity, confirmation, cytotoxicity control, cell-based, cherry-pick, single point, set 2; AID 651744, 2012; shares compounds with T cruzi growth-1; inhibition, % at 24.9 µM; hit rate 56% among 5,600; NIH/3T3 viability, CellTiter-Glo ATP luminescence, 90 h;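 active = mean loss of cell viability signal at or above a set limit, and enough replicates individually reaching it; inconclusive = meets only the mean limit or only the replicate share; inactive = meets neither condition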;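 also: 0% = median of neutral control wells and 100% = median of positive control wells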
* = called active by the depositor; ? = inconclusive; nt = no result given. Sampled rows, rich in hits. Any-hit rate of the full collection: about 5.9%.

SMILES	GASC1 inh	IDH1 R132H inh	Pf Dd2 growth	T cruzi growth-1	T cruzi growth-2	T cruzi growth-3	3T3 cytotox	3T3 cytotox 2
Cc1c(O)ccc(-c2[nH]ncc2-c2nncn2-c2ccccc2)c1O	nt	9.0	nt	nt	nt	nt	nt	nt
N#C[C@@H]1[C@H](c2ccc(-c3cccc(F)c3)cc2)[C@@H](CO)N1S(=O)(=O)c1cccc(F)c1	-2.4	nt	-24.2	101.5*	105.5*	102.9*	13.9	104.7*
CCCNC(=O)C[C@H]1C[C@@H]2c3cc(NC(=O)Nc4ccc(OC)cc4)ccc3O[C@@H]2[C@H](CO)O1	-2.9	-0.6	-2.2	34.3	nt	nt	nt	nt
CCCC#Cc1ccc([C@H]2[C@@H](C#N)N(C(=O)CN3CCOCC3)[C@H]2CO)cc1	-1.0	nt	-13.9	98.1*	103.1*	84.0	18.0	?
COc1c2occc2c(OC)c2c(=O)cc(CO[C@@H]3O[C@H](CO)[C@@H](O)[C@H](O)[C@H]3O)oc12	nt	-0.1	nt	nt	nt	nt	nt	nt
COc1ccccc1OCCCSc1nc(-c2ccccc2)cc(=O)[nH]1	nt	8.6	nt	nt	nt	nt	nt	nt
COc1cccc(S(=O)(=O)Nc2ccc3c(c2)[C@H]2C[C@H](CC(=O)NCc4ccccc4F)O[C@H](CO)[C@H]2O3)c1	0.0	0.1	-43.7	143.5*	97.9*	-0.1	-15.8	2.5
C[C@@H]1CN([C@H](C)CO)S(=O)(=O)c2ccc(-c3ccncc3)cc2O[C@@H]1CN(C)S(=O)(=O)c1ccccc1F	0.7	-0.3	-30.4	nt	nt	nt	nt	nt
O=C(C[C@@H]1C=C[C@H](NC(=O)Nc2ccccc2)[C@@H](CO)O1)NCc1cccc(F)c1	1.2	0.2	-0.9	?	-11.6	-0.9	-36.5	-19.4
COc1ccccc1S(=O)(=O)N1CC[C@@H]2[C@@H](CO)N(C)c3ccc(-c4cccc(C#N)c4)cc3[C@@H]21	2.2	nt	-7.3	97.3*	106.5*	72.3	14.7	19.3
Cc1ccc(NC(=O)CSc2nc(C)cc(-c3ccc(Cl)cc3)n2)cc1	nt	0.1	nt	nt	nt	nt	nt	nt
C[C@@H]1CCCCO[C@H](CN(C)Cc2ccc(C(F)(F)F)cc2)[C@H](C)CN([C@@H](C)CO)C(=O)c2cc(NC(=O)Nc3ccccc3)ccc2O1	-1.5	nt	-75.6	76.7	nt	nt	nt	nt
COc1ccc(NC(=O)N(C)C[C@@H]2Oc3c(NC(=O)CCCCCC(=O)Nc4ccccc4N)cccc3C(=O)N([C@@H](C)CO)C[C@@H]2C)cc1	-0.4	-0.3	-61.0	nt	nt	nt	nt	nt
C[C@@H]1CCCCO[C@H](CN(C)C(=O)Nc2ccc(C(F)(F)F)cc2)[C@@H](C)CN([C@H](C)CO)C(=O)c2cc(NC(=O)Nc3ccc(C(F)(F)F)cc3)ccc2O1	0.1	-2.2	-2.3	102.6*	101.4*	?	0.9	15.7
Cc1cccc(-c2ccc([C@H]3[C@@H](CO)N4CCCCN(S(=O)(=O)c5cccc(C)c5)C[C@H]34)cc2)c1	1.0	nt	-84.5*	100.3*	87.6	105.6*	49.8*	103.4*
C[C@H](CO)N1C[C@H](C)[C@H](CN(C)Cc2ccc(Cl)c(Cl)c2)Oc2ccc(NS(=O)(=O)c3ccc(F)cc3)cc2C1=O	-0.1	4.5	17.4	26.9	nt	nt	nt	nt
